Source: ChEMBL document CHEMBL5705885, “CYT387, a selective JAK1/JAK2 inhibitor: in vitro assessment of kinase selectivity and preclinical studies using cell lines and primary cells from polycythemia vera patients” (Leukemia, 2009)
pIC50: −log10 of the molar value.

Experiments:
[1] = biological target: G protein-coupled receptor kinase 4 (Homo sapiens, UniProt P32298); experiment: Inhibition of GRK4 (unknown origin)
[2] = biological target: Mitogen-activated protein kinase kinase kinase 8 (Homo sapiens, UniProt P41279); experiment: Inhibition of MAP3K8 (unknown origin)
Mitogen-activated protein kinase kinase kinase 8, sequence (P41279 whole entry): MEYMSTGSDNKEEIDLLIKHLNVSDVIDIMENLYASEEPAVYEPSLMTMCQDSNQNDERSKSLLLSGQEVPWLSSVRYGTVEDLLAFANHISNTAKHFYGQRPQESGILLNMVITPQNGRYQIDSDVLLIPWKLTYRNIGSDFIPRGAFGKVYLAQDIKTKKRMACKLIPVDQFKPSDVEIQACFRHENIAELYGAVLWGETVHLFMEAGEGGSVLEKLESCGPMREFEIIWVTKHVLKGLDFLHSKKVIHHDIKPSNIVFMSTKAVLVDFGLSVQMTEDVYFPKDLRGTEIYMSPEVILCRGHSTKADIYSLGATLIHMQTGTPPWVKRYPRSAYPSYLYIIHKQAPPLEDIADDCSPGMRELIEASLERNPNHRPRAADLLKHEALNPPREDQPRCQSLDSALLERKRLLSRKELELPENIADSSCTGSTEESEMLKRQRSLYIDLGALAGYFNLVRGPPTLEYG

[3] = biological target: Protein-tyrosine kinase 6 (Homo sapiens, UniProt Q13882); experiment: Inhibition of PTK6 (unknown origin)
[4] = biological target: Ribosomal protein S6 kinase alpha-1 (Homo sapiens) (UniProt Q15418); settings: dose 100.0 nM
[5] = biological target: Proto-oncogene tyrosine-protein kinase Src (Homo sapiens, UniProt P12931); experiment: Inhibition of SRC (unknown origin)
[6] = biological target: cAMP-dependent protein kinase catalytic subunit alpha (Homo sapiens, UniProt P17612); experiment: Inhibition of PRKACA (unknown origin)
[7] = biological target: Cyclin-dependent kinase 5/CDK5 activator 1 (Homo sapiens, UniProt Q00535); experiment: Inhibition of CDK5/p35 (unknown origin); assay type: protein-complex assay
[8] = biological target: Platelet-derived growth factor receptor beta (Homo sapiens, UniProt P09619); experiment: Inhibition of PDGFRB (unknown origin)
[9] = biological target: Mitogen-activated protein kinase 12 (Homo sapiens, UniProt P53778); experiment: Inhibition of MAPK12 (unknown origin)
[10] = biological target: AMP-activated protein kinase (AMPK) alpha-1/beta-1/gamma-1 (Homo sapiens) (UniProt P54619+Q9Y478+Q13131); settings: dose 100.0 nM
[11] = biological target: Mitogen-activated protein kinase kinase kinase 9 (Homo sapiens, UniProt P80192); settings: dose 100.0 nM
[12] = biological target: T1, Ribosomal protein S6 kinase beta-1 (Homo sapiens, UniProt P23443); settings: dose 100.0 nM
[13] = biological target: Cyclin-dependent kinase 5/CDK5 activator 1 (Homo sapiens) (UniProt Q00535+Q15078); settings: dose 100.0 nM
[14] = biological target: Tyrosine-protein kinase Fer (Homo sapiens, UniProt P16591); experiment: Inhibition of FER (unknown origin)
[15] = biological target: Mitogen-activated protein kinase 1 (Homo sapiens, UniProt P28482); experiment: Inhibition of MAPK1 (unknown origin)
[16] = biological target: Serine/threonine-protein kinase Sgk3 (Homo sapiens, UniProt Q96BR1); experiment: Inhibition of SGKL (unknown origin)
[17] = biological target: Proto-oncogene tyrosine-protein kinase ROS (Homo sapiens, UniProt P08922); settings: dose 100.0 nM
[18] = biological target: T1, Ribosomal protein S6 kinase beta-1; experiment: Inhibition of RPS6KB1 (unknown origin)
[19] = Inhibition of CDK2/cyclin A (unknown origin); set-up: species or system Homo sapiens
[20] = biological target: High affinity nerve growth factor receptor (Homo sapiens, UniProt P04629); experiment: Inhibition of NTRK1 (unknown origin)
[21] = biological target: Serine/threonine-protein kinase PAK 4 (Homo sapiens, UniProt O96013); settings: dose 100.0 nM
[22] = biological target: Serine/threonine-protein kinase MARK1 (Homo sapiens, UniProt Q9P0L2); experiment: Inhibition of MARK1 (unknown origin)
[23] = biological target: Macrophage colony-stimulating factor 1 receptor (Homo sapiens, UniProt P07333); experiment: Inhibition of CSF1R (unknown origin)
[24] = biological target: Inhibitor of nuclear factor kappa-B kinase subunit beta (Homo sapiens) (UniProt O14920); settings: dose 100.0 nM
[25] = biological target: Ephrin type-A receptor 3 (Homo sapiens, UniProt P29320); experiment: Inhibition of EPHA3 (unknown origin)
Ephrin type-A receptor 3, sequence (P29320 whole entry): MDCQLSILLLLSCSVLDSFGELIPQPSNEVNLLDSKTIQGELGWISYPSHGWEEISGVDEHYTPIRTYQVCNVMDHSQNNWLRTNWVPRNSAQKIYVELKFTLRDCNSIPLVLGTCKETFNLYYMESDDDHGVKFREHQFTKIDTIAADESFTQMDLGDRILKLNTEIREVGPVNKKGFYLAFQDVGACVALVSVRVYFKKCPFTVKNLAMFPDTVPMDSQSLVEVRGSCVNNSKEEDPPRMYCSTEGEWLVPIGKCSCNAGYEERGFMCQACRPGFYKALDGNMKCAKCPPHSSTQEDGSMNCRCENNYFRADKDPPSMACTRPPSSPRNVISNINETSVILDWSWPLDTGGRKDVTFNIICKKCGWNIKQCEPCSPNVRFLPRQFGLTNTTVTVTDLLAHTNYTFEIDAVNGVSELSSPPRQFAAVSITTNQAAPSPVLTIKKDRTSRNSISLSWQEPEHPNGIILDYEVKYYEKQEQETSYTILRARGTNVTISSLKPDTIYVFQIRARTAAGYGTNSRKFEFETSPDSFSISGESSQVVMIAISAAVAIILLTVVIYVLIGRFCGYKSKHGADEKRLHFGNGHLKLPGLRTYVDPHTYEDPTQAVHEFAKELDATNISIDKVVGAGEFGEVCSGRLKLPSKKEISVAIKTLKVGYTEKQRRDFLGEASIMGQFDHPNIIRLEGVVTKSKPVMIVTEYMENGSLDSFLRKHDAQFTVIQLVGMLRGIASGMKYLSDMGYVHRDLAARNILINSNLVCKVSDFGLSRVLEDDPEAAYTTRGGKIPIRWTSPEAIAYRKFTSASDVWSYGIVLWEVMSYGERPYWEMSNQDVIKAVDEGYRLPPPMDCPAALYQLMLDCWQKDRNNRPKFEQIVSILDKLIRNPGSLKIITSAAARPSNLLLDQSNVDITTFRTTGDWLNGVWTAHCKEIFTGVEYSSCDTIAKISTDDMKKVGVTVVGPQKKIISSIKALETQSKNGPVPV

[26] = biological target: Dual specificity protein kinase CLK1 (Homo sapiens, UniProt P49759); experiment: Inhibition of CLK1 (unknown origin)
[27] = biological target: Serine/threonine-protein kinase B-raf (Homo sapiens, UniProt P15056); experiment: Inhibition of BRAF (unknown origin)
[28] = biological target: Insulin receptor (Homo sapiens, UniProt P06213); experiment: Inhibition of INSR (unknown origin)
[29] = biological target: Inhibitor of nuclear factor kappa-B kinase subunit beta (Homo sapiens, UniProt O14920); experiment: Inhibition of IKBKB (unknown origin)
[30] = biological target: T2, Myosin light chain kinase 2, skeletal/cardiac muscle (Homo sapiens, UniProt Q9H1R3); experiment: Inhibition of MYLK2 (unknown origin)
T2 sequence (Q9H1R3 whole entry): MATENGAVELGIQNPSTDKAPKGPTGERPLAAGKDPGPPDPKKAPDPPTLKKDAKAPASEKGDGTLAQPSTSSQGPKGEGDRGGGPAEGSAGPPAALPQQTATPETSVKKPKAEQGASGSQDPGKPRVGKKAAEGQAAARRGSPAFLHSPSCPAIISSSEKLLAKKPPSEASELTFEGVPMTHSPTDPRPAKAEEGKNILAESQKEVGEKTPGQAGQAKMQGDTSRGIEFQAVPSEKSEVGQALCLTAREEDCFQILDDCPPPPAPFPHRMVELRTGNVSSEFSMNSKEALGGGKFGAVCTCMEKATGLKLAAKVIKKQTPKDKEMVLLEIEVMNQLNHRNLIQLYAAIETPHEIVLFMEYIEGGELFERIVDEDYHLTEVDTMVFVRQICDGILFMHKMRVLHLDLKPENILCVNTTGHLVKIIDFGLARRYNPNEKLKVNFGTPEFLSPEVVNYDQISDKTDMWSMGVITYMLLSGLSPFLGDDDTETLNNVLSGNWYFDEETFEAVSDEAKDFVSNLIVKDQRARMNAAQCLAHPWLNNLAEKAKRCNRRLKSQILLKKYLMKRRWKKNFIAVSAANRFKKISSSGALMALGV

[31] = biological target: SRSF protein kinase 3 (Homo sapiens, UniProt Q9UPE1); experiment: Inhibition of STK23 (unknown origin)
[32] = biological target: Signal transducer and activator of transcription 5A (Homo sapiens) (UniProt P42229); experiment: Inhibition of STAT5 phosphorylation in human HEL cells by Western blot analysis; assay type: cell-based; settings: dose <= 1.0 µM
Outline: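 HEL cells were starved overnight in RPMI with 1% FCS, then exposed to compound for 2 h at 37 °C. Cells were lysed in RIPA buffer (50 mM HEPES pH 7.4, 150 mM NaCl, 1% Triton X-100, deoxycholate, 0.1% SDS) with protease and phosphatase inhibitors. Protein was quantified by Bradford assay and blots were developed by chemiluminescence. Membranes were stripped and reprobed for total STAT5.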

[33] = biological target: Receptor tyrosine-protein kinase erbB-2 (Homo sapiens, UniProt P04626); experiment: Inhibition of ERBB2 (unknown origin)
[34] = biological target: Serine/threonine-protein kinase PLK1 (Homo sapiens, UniProt P53350); experiment: Inhibition of PLK1 (unknown origin)
[35] = biological target: Protein kinase C gamma type (Homo sapiens, UniProt P05129); experiment: Inhibition of PRKCG (unknown origin)
[36] = biological target: Ephrin type-B receptor 3 (Homo sapiens, UniProt P54753); experiment: Inhibition of EPHB3 (unknown origin)
[37] = biological target: Mitogen-activated protein kinase 8 (Homo sapiens) (UniProt P45983); settings: dose 100.0 nM
[38] = biological target: Tyrosine-protein kinase JAK1 (Homo sapiens) (UniProt P23458); settings: dose 100.0 nM
[39] = biological target: Glycogen synthase kinase-3 alpha (Homo sapiens, UniProt P49840); experiment: Inhibition of GSK3alpha (unknown origin)
Glycogen synthase kinase-3 alpha, sequence (P49840 whole entry): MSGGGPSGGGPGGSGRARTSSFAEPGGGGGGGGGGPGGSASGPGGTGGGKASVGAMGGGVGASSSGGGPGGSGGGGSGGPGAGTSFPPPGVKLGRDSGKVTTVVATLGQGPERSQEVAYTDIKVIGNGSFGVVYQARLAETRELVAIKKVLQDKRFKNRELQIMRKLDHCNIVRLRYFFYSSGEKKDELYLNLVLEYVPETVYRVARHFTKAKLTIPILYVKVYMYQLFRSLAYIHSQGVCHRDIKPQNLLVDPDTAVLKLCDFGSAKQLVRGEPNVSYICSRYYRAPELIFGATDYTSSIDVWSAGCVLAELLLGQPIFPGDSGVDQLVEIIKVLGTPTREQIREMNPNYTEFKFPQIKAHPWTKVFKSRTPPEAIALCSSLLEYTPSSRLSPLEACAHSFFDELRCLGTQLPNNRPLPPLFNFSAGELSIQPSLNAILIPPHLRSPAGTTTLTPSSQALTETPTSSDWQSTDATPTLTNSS

[40] = biological target: Testis-specific serine/threonine-protein kinase 2 (Homo sapiens, UniProt Q96PF2); experiment: Inhibition of STK22B (unknown origin)
Testis-specific serine/threonine-protein kinase 2, sequence (Q96PF2 whole entry): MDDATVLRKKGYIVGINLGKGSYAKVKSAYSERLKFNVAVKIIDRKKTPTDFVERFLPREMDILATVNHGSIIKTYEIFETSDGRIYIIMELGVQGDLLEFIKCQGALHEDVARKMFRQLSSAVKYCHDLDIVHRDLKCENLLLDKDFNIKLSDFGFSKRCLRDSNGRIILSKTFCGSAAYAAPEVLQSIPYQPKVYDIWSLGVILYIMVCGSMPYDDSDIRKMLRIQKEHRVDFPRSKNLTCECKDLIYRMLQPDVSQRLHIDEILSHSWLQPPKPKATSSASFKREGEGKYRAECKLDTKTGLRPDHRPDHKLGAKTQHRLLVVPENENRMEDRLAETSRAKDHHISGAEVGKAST

[41] = biological target: T2, Myosin light chain kinase 2, skeletal/cardiac muscle; settings: dose 100.0 nM
[42] = biological target: BDNF/NT-3 growth factors receptor (Homo sapiens, UniProt Q16620); experiment: Inhibition of NTRK2 (unknown origin)
[43] = biological target: Homeodomain-interacting protein kinase 1 (Homo sapiens, UniProt Q86Z02); settings: dose 100.0 nM
Homeodomain-interacting protein kinase 1, sequence (Q86Z02 whole entry, looked up): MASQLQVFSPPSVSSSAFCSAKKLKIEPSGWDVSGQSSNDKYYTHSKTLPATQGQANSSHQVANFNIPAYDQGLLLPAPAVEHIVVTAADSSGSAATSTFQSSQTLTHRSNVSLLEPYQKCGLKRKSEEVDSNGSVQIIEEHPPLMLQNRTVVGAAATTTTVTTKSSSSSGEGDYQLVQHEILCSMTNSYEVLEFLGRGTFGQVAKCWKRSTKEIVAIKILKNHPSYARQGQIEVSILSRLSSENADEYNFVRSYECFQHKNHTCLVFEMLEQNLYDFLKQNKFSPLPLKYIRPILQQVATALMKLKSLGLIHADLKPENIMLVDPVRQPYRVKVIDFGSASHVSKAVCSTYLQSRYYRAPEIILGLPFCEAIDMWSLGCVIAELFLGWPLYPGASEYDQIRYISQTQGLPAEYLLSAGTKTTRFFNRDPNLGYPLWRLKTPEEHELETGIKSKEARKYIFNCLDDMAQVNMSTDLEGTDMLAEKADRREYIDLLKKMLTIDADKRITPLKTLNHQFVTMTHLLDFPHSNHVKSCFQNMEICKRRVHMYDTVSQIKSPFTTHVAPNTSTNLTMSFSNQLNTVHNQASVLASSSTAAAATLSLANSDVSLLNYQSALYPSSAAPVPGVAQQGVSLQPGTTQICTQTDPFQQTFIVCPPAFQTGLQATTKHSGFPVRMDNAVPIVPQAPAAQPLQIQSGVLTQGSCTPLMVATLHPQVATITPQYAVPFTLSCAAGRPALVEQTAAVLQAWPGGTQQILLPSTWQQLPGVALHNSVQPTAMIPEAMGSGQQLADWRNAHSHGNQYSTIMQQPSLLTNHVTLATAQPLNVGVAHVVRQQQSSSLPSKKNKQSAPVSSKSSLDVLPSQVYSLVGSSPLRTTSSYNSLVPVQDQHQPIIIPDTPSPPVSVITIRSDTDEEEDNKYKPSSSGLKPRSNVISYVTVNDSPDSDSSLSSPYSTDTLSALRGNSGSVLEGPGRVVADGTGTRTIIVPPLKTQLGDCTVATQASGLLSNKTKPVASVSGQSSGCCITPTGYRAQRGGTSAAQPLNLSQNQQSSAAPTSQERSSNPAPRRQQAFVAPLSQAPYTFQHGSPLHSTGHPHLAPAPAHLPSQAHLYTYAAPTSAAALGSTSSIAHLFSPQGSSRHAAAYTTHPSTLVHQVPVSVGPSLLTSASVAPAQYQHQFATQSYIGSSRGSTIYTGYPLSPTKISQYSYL

[44] = biological target: Tyrosine-protein kinase receptor TYRO3 (Homo sapiens) (UniProt Q06418); settings: dose 100.0 nM
[45] = biological target: Serine/threonine-protein kinase pim-1 (Homo sapiens, UniProt P11309); experiment: Inhibition of PIM1 (unknown origin)
Serine/threonine-protein kinase pim-1, sequence (P11309 whole entry): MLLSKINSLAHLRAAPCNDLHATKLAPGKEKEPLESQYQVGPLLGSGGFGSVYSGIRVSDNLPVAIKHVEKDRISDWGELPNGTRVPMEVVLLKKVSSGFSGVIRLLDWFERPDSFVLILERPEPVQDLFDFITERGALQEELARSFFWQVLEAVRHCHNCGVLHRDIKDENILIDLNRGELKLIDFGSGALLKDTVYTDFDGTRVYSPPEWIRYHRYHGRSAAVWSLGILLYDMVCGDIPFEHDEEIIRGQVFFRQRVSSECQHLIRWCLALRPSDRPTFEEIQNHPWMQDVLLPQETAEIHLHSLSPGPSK

G protein-coupled receptor kinase 4, sequence (P32298 whole entry): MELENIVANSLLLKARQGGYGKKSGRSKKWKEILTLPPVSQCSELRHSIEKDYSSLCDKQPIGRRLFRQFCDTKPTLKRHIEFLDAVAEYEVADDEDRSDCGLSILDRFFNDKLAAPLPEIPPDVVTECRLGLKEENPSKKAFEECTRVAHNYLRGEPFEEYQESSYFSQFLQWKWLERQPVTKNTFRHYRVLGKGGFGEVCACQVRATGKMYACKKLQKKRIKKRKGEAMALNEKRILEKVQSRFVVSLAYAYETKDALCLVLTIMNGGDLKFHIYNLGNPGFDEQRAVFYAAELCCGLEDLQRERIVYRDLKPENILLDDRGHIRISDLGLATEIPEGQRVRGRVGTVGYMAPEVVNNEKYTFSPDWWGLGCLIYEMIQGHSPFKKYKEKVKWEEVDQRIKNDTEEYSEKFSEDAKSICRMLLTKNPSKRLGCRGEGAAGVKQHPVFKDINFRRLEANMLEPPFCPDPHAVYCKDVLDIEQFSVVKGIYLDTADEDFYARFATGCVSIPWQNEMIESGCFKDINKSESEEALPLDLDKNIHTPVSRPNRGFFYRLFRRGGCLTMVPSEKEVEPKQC

N#CCNC(=O)c1ccc(-c2ccnc(Nc3ccc(N4CCOCC4)cc3)n2)cc1 [MOMELOTINIB]
> 7.00: pIC50 [19]
> 50%: inhibition [37] | inhibition [38]
< 50%: inhibition [4] | inhibition [10] | inhibition [11] | inhibition [12] | inhibition [13] | inhibition [17] | inhibition [21] | inhibition [24] | inhibition [41] | inhibition [43] | inhibition [44]
active: inhibition [32] Dose-Dependent Effect
< 6.00: pIC50 [3] | pIC50 [5] | pIC50 [6] | pIC50 [8] | pIC50 [9] | pIC50 [14] | pIC50 [16] | pIC50 [25] | pIC50 [28] | pIC50 [31] | pIC50 [33] | pIC50 [34] | pIC50 [36] | pIC50 [39] | pIC50 [40] | pIC50 [45]
> 6.00: pIC50 [1] | pIC50 [2] | pIC50 [7] | pIC50 [15] | pIC50 [18] | pIC50 [20] | pIC50 [22] | pIC50 [23] | pIC50 [26] | pIC50 [27] | pIC50 [29] | pIC50 [30] | pIC50 [35] | pIC50 [42]
